What was measured:
GST-Mdm2 RING domain [1] = biological target: GST-Mdm2 RING domain (Homo sapiens, UniProt Q00987); experiment: ATP binding competition assay; details: for binding to Mdm2 (displacement of bound γ-32P ATP): Mdm2(400–484), Nebularine: concentration range up to 1 mM
GST-Mdm2 RING domain [2] = experiment: ATP binding competition assay; design: species or system human; details: Mdm2(410–491) with eight lysines mutated to alanine (8 KA, Mdm2-NoLS)
GST-Mdm2(400–491) = GST-Mdm2(400–491) (Homo sapiens, UniProt Q00987); experiment: Isothermal titration calorimetry; format: binding; details: 2 mM ATP titrated into 100 nM GST-Mdm2(400–491), single-site isotherm
Method in brief: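 GST-Mdm2(400–491) was expressed in E. coli BL21 (16 h induction at 25°C) and purified on glutathione-Sepharose. In assay buffer (100 mM Tris-HCl pH 7.0, 100 mM NaCl, 10 mM MgCl2, 2 mM DTT), 2 mM ATP or GTP was injected into 100 nM protein over twenty injections. Buffer-alone heat of dilution was subtracted, and data were fitted to a single-site isotherm. Four independent measurements were made.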

Sequence of GST-Mdm2(400–491) (Q00987 400-491): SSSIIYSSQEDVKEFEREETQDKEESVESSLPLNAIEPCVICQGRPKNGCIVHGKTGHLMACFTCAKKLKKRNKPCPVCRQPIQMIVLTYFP

SMILES | binding to Mdm2 (displacement of bound γ-32P ATP) (GST-Mdm2 RING domain [1]) | dissociation constant (Kd) (GST-Mdm2 RING domain [1]; GST-Mdm2(400–491), competition of γ-32P ATP) | Kd (GST-Mdm2 RING domain [2]) | Kd (GST-Mdm2(400–491)) [µM]
OC[C@H]1O[C@@H](n2cnc3cncnc32)[C@H](O)[C@@H]1O [Nebularine] | no binding |  |  | 
Nc1ncnc2c1ncn2[C@@H]1O[C@H](COP(=O)(O)OP(=O)(O)OP(=O)(O)O)[C@@H](O)[C@H]1O [ATP, adenosine triphosphate] |  | low micromolar range | low micromolar range | 4
Nc1ncnc2c1ncn2[C@H]1C[C@H](O)[C@@H](CO)O1 [2′ deooxyadenosine, 2′deoxyadenosine] | completely abrogated the binding |  |  | 
Nc1nc(F)nc2c1ncn2[C@@H]1O[C@H](CO)[C@@H](O)[C@@H]1O [F-Ara-A, Fludarabine] | did not bind |  |  | 
